Experimental data reported in ChEMBL document CHEMBL2157961, “Optimisation of pharmacokinetic properties in a neutral series of 11β-HSD1 inhibitors” (Bioorg Med Chem Lett, 2012).
Values after ≈ are worked out from the molar mass of the structure shown.

How the values were obtained:
[1] = Lipophilicity, log D of the compound at pH 7.4; type: physicochemical; conditions: buffer
[2] = Oral bioavailability in rat; type: ADME, organism-based; conditions: in vivo
[3] = Cmax in dog at 1 mg/kg, po and iv; type: ADME, organism-based, Canis lupus familiaris; design: dose 1 mg/kg, route oral; conditions: in vivo
[4] = Oral bioavailability in dog at 1 mg/kg; type: ADME, organism-based, Canis lupus familiaris; conditions: in vivo
Canis familiaris = experiment: Volume of distribution at steady state in dog at 1 mg/kg, po and iv; type: ADME, organism-based, Canis lupus familiaris; design: dose 1 mg/kg, route oral; conditions: in vivo
[5] = Apparent permeability across basolateral to apical side in MDCK cells at 10 uM; type: ADME, cell-based, Canis lupus familiaris; conditions: dog
In short: (§1)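 Test compound at […] incubated on cultured MDCK cell monolayers. Apparent permeability measured in both directions, apical to basolateral and basolateral to apical.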

[6] = Apparent permeability across apical to basolateral side in MDCK cells at 10 uM; type: ADME, cell-based, Canis lupus familiaris; conditions: dog; in short: as §1
[7] = Aqueous solubility in phosphate buffer at pH 7.4 after 24 hrs; type: physicochemical
In short: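 Solubility measured on crystalline material in aqueous phosphate buffer, pH 7.4, after 24 h at 25 °C.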

Row | logD [1] | bioavailability [2] [%] | SMILES | other results
1 | 2.9 |  | CCCSc1nc(NC)ncc1C(=O)N[C@H]1C2CC3CC1C[C@](O)(C3)C2 | 
2 | 1.4 | 100 | Cc1ncc(C(=O)N[C@H]2C3CC4CC2C[C@](O)(C4)C3)c(CC(C)C)n1 | 
3 | 1.6 | 75 | Cc1ccc(C(=O)N[C@H]2C3CC4CC2C[C@](O)(C4)C3)c(C2CC2)n1 | Cmax [3]: 260 nM; bioavailability [4]: 37%; Vdss (Canis familiaris): 0.3 L/kg
4 | 1.2 |  | Cc1ncc(C(=O)N[C@H]2C3CC4CC2C[C@](O)(C4)C3)c(C2CC2)n1 | 
5 | 3 | 67 | O=C(N[C@H]1C2CC3CC1C[C@](O)(C3)C2)c1cnc(N2CCOCC2)nc1C1CCCC1 | 
6 | 3 | 36 | CCCOc1nc(N2CCOCC2)ncc1C(=O)N[C@H]1C2CC3CC1C[C@](O)(C3)C2 | 
7 | 2 | 100 | O=C(N[C@H]1C2CC3CC1C[C@](O)(C3)C2)c1ccc(N2CCOCC2)nc1C1CC1 | Cmax [3]: 40 nM; bioavailability [4]: 25%; Vdss (Canis familiaris): 0.6 L/kg
8 | 2.9 | 64 | CCCSc1nc(N2CCOCC2)ccc1C(=O)N[C@H]1C2CC3CC1C[C@](O)(C3)C2 | bioavailability [4]: 0%; Vdss (Canis familiaris): 0.5 L/kg
9 | 2.8 | 63 | CCCSc1nc(C)ccc1C(=O)N[C@H]1C2CC3CC1C[C@](O)(C3)C2 | Cmax [3]: 150 nM; bioavailability [4]: 5%; Vdss (Canis familiaris): 0.4 L/kg
10 | 2.5 | 74 | CCCSc1nc(C)ncc1C(=O)N[C@H]1C2CC3CC1C[C@](O)(C3)C2 | Cmax [3]: 490 nM; bioavailability [4]: 110%; Vdss (Canis familiaris): 0.3 L/kg
11 | 1.6 | 98 | CCCCc1nc(C)ncc1C(=O)N[C@H]1C2CC3CC1C[C@](O)(C3)C2 | 
12 | 2 | 77 | Cc1ncc(C(=O)N[C@H]2C3CC4CC2C[C@](O)(C4)C3)c(C2CCCC2)n1 | Cmax [3]: 170 nM; bioavailability [4]: 58%; Vdss (Canis familiaris): 0.9 L/kg
13 | 2.1 | 100 | O=C(N[C@H]1C2CC3CC1C[C@](O)(C3)C2)c1cnc(N2CCOCC2)nc1C1CC1 | Cmax [3]: 360 nM; Papp B→A at 10 µM [5]: 30 ×10⁻⁶ cm/s; bioavailability [4]: 100%; Vdss (Canis familiaris): 0.9 L/kg; Papp A→B at 10 µM [6]: 19 ×10⁻⁶ cm/s; solubility at 24 h [7]: 240 µM (≈ 95.6 µg/mL)
14 | 1.9 | 84 | Cc1ncc(C(=O)N[C@H]2C3CC4CC2C[C@](O)(C4)C3)c(C(C)(C)C)n1 | 
15 | 3.8 | 31 | CCCOc1nc(N2CCOCC2)ccc1C(=O)N[C@H]1C2CC3CC1C[C@](O)(C3)C2 | 
16 | 2.1 | 50 | Cc1ncc(C(=O)N[C@H]2C3CC4CC2C[C@](O)(C4)C3)c(CC2CCCC2)n1 | 
17 | 2.6 | 100 | CC(C)(C)c1nc(N2CCOCC2)ncc1C(=O)N[C@H]1C2CC3CC1C[C@](O)(C3)C2 | 
18 | 3.3 | 30 | CCCSc1nc(NC)ccc1C(=O)N[C@H]1C2CC3CC1C[C@](O)(C3)C2 | 
19 | 2 | 0 | CCCSc1ncncc1C(=O)N[C@H]1C2CC3CC1C[C@](O)(C3)C2 | 
20 | 1.2 |  | Cc1nc(N2CCOCC2)ncc1C(=O)N[C@H]1C2CC3CC1C[C@](O)(C3)C2 | 
21 | 2.4 | 45 | O=C(N[C@H]1C2CC3CC1C[C@](O)(C3)C2)c1cnc(N2CCOCC2)nc1C1CCC1 | 
22 | 2.8 | 83 | CCCSc1nc(N2CCOCC2)ncc1C(=O)N[C@H]1C2CC3CC1C[C@](O)(C3)C2 | Cmax [3]: 40 nM; bioavailability [4]: 10%; Vdss (Canis familiaris): 0.7 L/kg
23 | 1.2 |  | Cc1ncc(C(=O)N[C@H]2C3CC4CC2C[C@](O)(C4)C3)c(CC2CC2)n1 | 
24 | 3.4 |  | CCCSc1nc(N(C)C)ncc1C(=O)N[C@H]1C2CC3CC1C[C@](O)(C3)C2 | 
25 | 1.8 |  | CC1(c2nc(N3CCOCC3)ncc2C(=O)N[C@H]2C3CC4CC2C[C@](O)(C4)C3)CC1 | 
26 | 3.8 | 24 | CCCSc1nc(N(C)C)ccc1C(=O)N[C@H]1C2CC3CC1C[C@](O)(C3)C2 | 
27 | 3.2 | 31 | O=C(N[C@H]1C2CC3CC1C[C@](O)(C3)C2)c1cnc(N2CCOCC2)nc1C1CCCCC1 | 
28 | 1.1 |  | Cc1ncc(C(=O)N[C@H]2C3CC4CC2C[C@](O)(C4)C3)c(-c2ccccc2)n1 | 
